NR2E3 ag-1 = inhibitors of NR2E3-RetCOR corepressor binding, primary screen, NR2E3 agonist project, biochemical, TR-FRET, GST-NR2E3, biotin-RetCOR. 1536-well. inhibition of corepressor binding, % at 4.78 µM. AID 2300, 2010. Photoreceptor-specific nuclear receptor (Homo sapiens), Q9Y5X4. 0.12% of 320,000 active;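 active means percent inhibition above the cutoff of mean plus 3 SD of all tested compounds, set per screening campaign, cut at about 20% in these data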;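 further: 0% = DMSO wells and 100% = biotin wells as full block of FRET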
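Assay system: NR2E3–RetCOR corepressor complex. Quantity: 1.35 nM GST-NR2E3. Buffer or medium: pH 7.5 Tris-based buffer. Reagent: biotinylated RetCOR corepressor at 7 nM final. Schedule: 5 h at 4 °C. Detection: TR-FRET, emission read at 617 and 671 nm. Replicates: one well per compound, singlicate testing.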
ADAM17 inh = ADAM17 inhibitors, primary screen, biochemical, QFRET | Disintegrin and metalloproteinase domain-containing protein 17 (Homo sapiens), P78536 | recombinant ADAM17, EDANS/DABCYL FRET peptide cleavage | inhibition, % at 6.95 µM | 0.83% of 370,000 active | AID 720648, 2013;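 active means inhibition above the mean of compounds lying between control limits plus 3 SD, set per campaign, cut at about 8.5% in these data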;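 further: 0% = DMSO-only wells as the low control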
Target sequence (P78536 215-824 limits assumed): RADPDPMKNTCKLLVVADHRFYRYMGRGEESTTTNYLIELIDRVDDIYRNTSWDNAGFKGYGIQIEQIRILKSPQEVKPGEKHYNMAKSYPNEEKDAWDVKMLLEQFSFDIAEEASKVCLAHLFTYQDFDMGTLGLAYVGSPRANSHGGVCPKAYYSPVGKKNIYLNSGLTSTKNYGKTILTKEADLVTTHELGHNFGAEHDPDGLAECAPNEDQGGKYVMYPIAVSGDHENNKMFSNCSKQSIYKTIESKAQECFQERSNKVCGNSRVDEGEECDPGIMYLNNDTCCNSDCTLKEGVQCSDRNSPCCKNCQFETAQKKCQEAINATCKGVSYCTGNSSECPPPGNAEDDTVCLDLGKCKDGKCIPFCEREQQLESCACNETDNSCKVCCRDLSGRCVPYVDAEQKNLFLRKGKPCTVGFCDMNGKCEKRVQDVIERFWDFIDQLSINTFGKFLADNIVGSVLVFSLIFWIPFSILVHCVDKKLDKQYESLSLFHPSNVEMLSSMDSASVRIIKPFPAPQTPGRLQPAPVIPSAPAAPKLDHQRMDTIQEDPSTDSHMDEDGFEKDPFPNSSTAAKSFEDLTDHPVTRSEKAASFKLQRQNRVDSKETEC
ADAM10 inh = human ADAM10 inhibitors, primary screen, biochemical, QFRET, HTS. inhibition, % at 7 µM. recombinant ADAM10, EDANS/DABCYL FRET peptide cleavage, 3 h. Disintegrin and metalloproteinase domain-containing protein 10 (Homo sapiens), O14672. 0.62% of 370,000 active. AID 720582, 2013;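 active means inhibition above a per-campaign cutoff equal to the mean of compounds falling between control-based bounds plus 3 SD, cut at about 20% in these data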;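 further: 0% = DMSO wells while the 100% control is not disclosed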
KLK7 zymogen act = proKLK7 zymogen activators, primary screen, biochemical, fluorescence intensity | Kallikrein-7 (Homo sapiens), P49862 | purified proKLK7, EDANS-DABCYL substrate fluorescence; 100% is mature enzyme control, 0% vehicle | activation, % at 7 µM | 0.9% of 370,000 active;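 active means activation above the mean of all tested compounds plus 3 SD, computed per campaign excluding outliers beyond control limits, cut at about 13% in these data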
NR2E3 ag-2 = NR2E3 agonists in two-hybrid cells, primary screen, cell-based, luminescence, CHO-S, Gal4-NCOR/VP16-NR2E3; Photoreceptor-specific nuclear receptor (Homo sapiens), Q9Y5X4; inhibition of corepressor binding, % at 3.98 µM; luciferase; 0.35% of 360,000 active;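 active means inhibition above the mean of all tested compounds plus 3 SD, cut at about 70% in these data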;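 further: 0% = DMSO with NR2E3 transfected cells and 100% = cells lacking NR2E3 construct; higher means lower luciferase signal from less NR2E3 corepressor binding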
GASC-1 inh = inhibitors of GASC-1 histone demethylase, primary screen, biochemical, fluorescence, DELFIA europium | Lysine-specific demethylase 4C (Homo sapiens), Q9H3R0 | GST-JMJD2C(1-420) H3K9me3 demethylation | inhibition, % at 2.35 µM | 0.069% of 330,000 active | AID 2099, 2009;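 active means more than half of a compound's replicate wells show inhibition beyond 50%, single wells judged on their own value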;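 further: signal counts dimethyl H3K9 product captured on neutravidin plate; 0% = median of DMSO wells and 100% = 0.3 times that DMSO median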
ADAM10 confirm = human ADAM10 inhibitors, confirmation, biochemical, QFRET, triplicate. shares compounds with ADAM10 inh. ADAM10 QFRET peptide cleavage, EDANS fluorescence. inhibition, % at 6.95 µM. 1% of 2,100 active. AID 743208, 2013;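 active means inhibition above about 20% chosen separately for each screening run, limit read from the data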;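 further: 0% = DMSO wells and 100% = marimastat wells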
ADAM17 counter = ADAM17 inhibitors, counter-screen for ADAM10 exosite inhibitor project, biochemical, QFRET, high throughput; shares compounds with ADAM10 inh; ADAM17 QFRET peptide cleavage, EDANS fluorescence; inhibition, % at 6.95 µM; 0.5% of 2,100 active; AID 743214, 2013;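 active means mean triplicate inhibition above the solvent-only control wells' mean plus 3 SD, cut at about 12% in these data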;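 further: 0% = DMSO wells and 100% = marimastat wells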
ADAM10 counter = ADAM10 inhibitors, counter-screen for ADAM17 exosite inhibitor project, biochemical, FRET, human ADAM10 | 47% of 2,900 active | recombinant ADAM10, EDANS/DABCYL FRET peptide cleavage, 3 h | shares compounds with ADAM17 inh | inhibition, % at 6.95 µM;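 active means mean inhibition over the triplicate runs exceeds the activity threshold set in the earlier primary screen, cut at about 20% in these data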;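 further: 0% = DMSO wells and 100% = marimastat wells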
ADAM17 confirm = ADAM17 inhibitors, hit retest, confirmation, biochemical, QFRET peptide cleavage. 65% of 2,900 active. recombinant ADAM17, EDANS/DABCYL QFRET peptide cleavage. shares compounds with ADAM17 inh. inhibition, % at 6.95 µM;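 active means mean inhibition across replicates above the hit cutoff set in the primary screen, cut at about 8.5% in these data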;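 further: 0% = DMSO wells and 100% = marimastat wells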
Starred values were filed as active, the others as inactive; i = inactive; ? = inconclusive; nt = not tested or not shown. The list is not random: actives were taken first. Their share in the collection is about 2.5%.

SMILES | NR2E3 ag-1 | ADAM17 inh | ADAM10 inh | KLK7 zymogen act | NR2E3 ag-2 | GASC-1 inh | ADAM10 confirm | ADAM17 counter | ADAM10 counter | ADAM17 confirm
CC(C)(C)c1ccc(/C=N/OCC(=O)NCc2ccc(F)cc2)cc1 | -4.0 | 13.1* | 28.3* | -0.1 | -6.3 | -23.8 | 2.7 | 0.4 | 22.0* | 10.6*
CCCN1C(=O)c2[nH]nc(-c3cc(Cl)c(C)cc3O)c2C1c1ccc(O)c(OC)c1 (stereo not drawn) | -1.1 | 11.7* | 20.8* | 0.1 | -27.3 | -21.6 | 3.9 | 0.4 | 34.4* | 18.9*
Cc1ccc(NC(=O)COC(=O)/C=C/c2cccc(Cl)c2)cc1S(=O)(=O)N1CCOCC1 | -3.7 | 9.5* | 29.4* | -0.1 | -2.5 | -9.7 | 4.9 | 1.7 | 26.2* | 15.4*
COC(=O)c1cc2c(c3c4ccccc4n(S(=O)(=O)c4cccc(C)c4)c13)C(=O)N(Cc1ccc(N(C)C)cc1)C2 | nt | 0.0 | 2.7 | -0.5 | nt | nt | nt | nt | nt | nt
Cc1cccc(C)c1N(CC(=O)Nc1cc(Cl)ccc1Oc1ccccc1)S(C)(=O)=O | 2.3 | 8.8* | 30.3* | -0.1 | -13.9 | -0.5 | 6.4 | 2.9 | 26.4* | 15.7*
Cc1cc(O)c(-c2n[nH]c3c2C(c2cccc(O)c2)N(Cc2cccnc2)C3=O)cc1Cl (stereo not drawn) | 1.4 | 9.6* | 21.5* | -0.4 | 10.7 | -30.8 | 5.0 | 1.3 | 9.5 | 7.6
COc1ccc(Cl)cc1NC(=S)NCCSc1ccc(C)cc1 | 1.4 | 7.0 | 9.8 | 0.1 | -30.2 | 2.1 | nt | nt | nt | nt
CC1(C)CC(=O)C2=C(C1)N(CCN1CCOCC1)C1=C(C(=O)CC(C)(C)C1)C2c1ccc(Cl)cc1 | 2.6 | -64.6 | -232.1 | -4.8 | -15.2 | -5.4 | nt | nt | nt | nt
O=C(Nc1nc2ncccn2c1-c1ccc(F)c(F)c1)c1ccccc1 | nt | -70.8 | -238.3 | 10.7 | nt | nt | nt | nt | nt | nt
CN1CCSc2ccc(C(=O)NCc3cccc(Br)c3)cc21 | 0.1 | -461.8 | i | 10.1 | -14.0 | 17.6 | nt | nt | nt | nt
N#CCC[C@@H]1CC[C@]2(CCCN(S(=O)(=O)C3CCCCC3)C2)O1 | nt | -0.4 | 0.6 | -0.4 | nt | nt | nt | nt | nt | nt
CC(/C=C1\SC(=O)N(CC(=O)Nc2cccc(O)c2)C1=O)=C\c1ccccc1 | -0.2 | 13.0* | 28.6* | -1.0 | 16.8 | -1.2 | 11.6 | 4.3 | 23.5* | 14.6*
COc1ccc(NC(=O)CCSc2ccc(C)cc2)cc1S(=O)(=O)Nc1ccccc1Cl | 0.4 | 3.6 | 16.3 | 0.3 | -15.6 | -47.9 | nt | nt | nt | nt
CC(C)N1CCCCC(NC(=O)Cc2ccccc2)C1=O (stereo not drawn) | nt | 7.0 | 1.8 | -0.2 | nt | nt | nt | nt | nt | nt
N#CC1=C(N)NC(SCC(=O)c2ccc(Br)cc2)=C(C#N)C12CCCCC2 | -1.2 | 12.6* | 21.8* | -0.1 | -4.5 | 1.1 | 5.3 | 0.7 | 41.7* | 18.6*
O=S(Cc1cc(Oc2ccccc2)nc(-c2ccccc2)n1)c1ccccc1 (stereo not drawn) | 0.9 | 10.6* | 26.0* | 0.3 | -56.9 | 4.9 | 3.5 | 1.1 | 9.8 | 7.0
COc1cc2ccccc2cc1C(=O)N1CCc2ccccc21 | nt | -14.4 | -14.1 | 0.3 | -36.0 | nt | nt | nt | nt | nt
COc1ccc2ccc(=O)oc2c1 | 3.8 | -129.5 | i | -0.7 | -14.9 | ? | nt | nt | nt | nt
O=S(=O)(Nc1ccccc1)c1ccc(Oc2ncc(C(F)(F)F)cc2Cl)cc1 | 1.8 | 12.2* | 28.7* | 0.5 | 45.6 | -8.3 | 5.0 | 2.1 | 35.1* | 18.6*
COC(=O)[C@H](CC(C)C)N(CCCc1cn(Cc2ccc(C)cc2)nn1)S(=O)(=O)c1ccccc1Br | nt | 12.6* | 22.7* | 0.3 | nt | nt | 5.4 | 1.9 | 23.7* | 15.7*
O=C1c2ccccc2C(=O)c2[nH]cnc21 | nt | -0.9 | 1.8 | 0.3 | -4.6 | -1.7 | nt | nt | nt | nt
C[C@@H]1CN([C@H](C)CO)C(=O)c2cc(NC(=O)Nc3ccc(F)cc3)ccc2O[C@@H](C)CCCCO[C@H]1CN(C)S(=O)(=O)c1ccc(Cl)cc1 | nt | 13.2* | 32.2* | -0.3 | -9.6 | nt | 9.2 | 3.9 | 34.1* | 16.7*
O=C(CNC(=O)c1[nH]cnc1C(=O)N[C@@H](Cc1ccccc1)C(=O)OCc1ccccc1)OCc1ccccc1 | 2.1 | 8.8* | 22.2* | -0.1 | 9.2 | -7.9 | 7.7 | 2.7 | 24.9* | 15.0*
C#CCNC(=O)C[C@H]1C[C@@]2(C(=O)OC)C(=C[C@H](COCc3ccccc3)O[C@@H]2C)N(CCc2ccc(OC)c(OC)c2)C1=O | nt | -5.7 | -7.0 | 0.6 | nt | nt | nt | nt | nt | nt
Cc1onc(-c2c(F)cccc2Cl)c1C(=O)Nc1cc(S(=O)(=O)N2CCCCC2)ccc1O | nt | 11.7* | 27.2* | 0.1 | 17.1 | nt | 2.9 | 1.0 | 40.0* | 17.8*
COc1ccccc1CCn1c(N)c(C#N)c2nc3ccccc3nc21 | -0.7 | i | i | -69.8 | -16.9 | -0.1 | nt | nt | nt | nt
Cc1ccc(S(=O)(=O)N(C(=O)c2ccncc2)c2ccc(OC(=O)c3ccncc3)c3ccccc23)c(C)c1 | 0.7 | nt | nt | nt | -26.7 | 10.1 | nt | nt | nt | nt
